From the RNAGym collection of RNA variant scans (doi:10.1002/anie.201605470) come the findings set out here.

The chains are these.
B1: Osa-1-4 twister ribozyme (parent)
chain: CCGCCUAACACUGCCAAUGCCGGUCCCAAGCCCGGAUAAAAGUGGAGGGGGCGG

Variants of B1 are the subject of the series. Description: self-cleavage, relative activity (ratio to wild type); higher = more cleavage; co-transcriptional. The method, boiled down: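 The 48 positions downstream of the cleavage site in a DNA template for a 54-nucleotide Oryza sativa twister ribozyme carried 97 % wild-type base and 1 % of each other base. After in vitro transcription (2 h, 37 °C) with co-transcriptional self-cleavage, the RNA was reverse-transcribed with a template-switching oligonucleotide, PCR-amplified and deep-sequenced. Relative activity is the fraction cleaved, judged by reads with or without upstream sequence and normalised to wild type.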
Turning to CCGCCUAACACUGCCAAUGCCGGUCCCAAGCCCGGCUAAAAGCGGAGGGGGCGG [A36C U43C], the self-cleavage amounted to 0.13. With CCGCCUAACACUGCCAAUGCCGGUCCCAAGCCCGGCUAAAAGGGGAGGGGGCGG [A36C U43G] the figure was 0.11; with CCGCCUAACACUGCCAAUGCCGGUCCCAAGCCCGGCUAAAAGAGGAGGGGGCGG [A36C U43A], 0.15.

CCGCCUAACACUGCCAAUGCCGGUCCCAAGCCCGGGUAAAAGUGGUGGGGGCGG [A36G A46U]: the self-cleavage was 0.1.

Regarding CCGCCUAACACUGCCAAUGCCGGUCCCAAGCCCGGGUAAAAGUGGCGGGGGCGG [A36G A46C], the self-cleavage stood at 0.08. Regarding CCGCCUAACACUGCCAAUGCCGGUCCCAAGCCCGGGUAAAAGUGGGGGGGGCGG [A36G A46G], the self-cleavage was determined as 0.11.

In the case of CCGCCUAACACUGCCAAUGCCGGUCCCAAGCCCGGCUAAAAGUGGAGCGGGCGG [A36C G48C], the self-cleavage was 0.05. CCGCCUAACACUGCCAAUGCCGGUCCCAAGCCCGGCUAAAAGUGGAGUGGGCGG [A36C G48U]: the self-cleavage was found to be 0.04. The same measure for CCGCCUAACACUGCCAAUGCCGGUCCCAAGCCCGGCUAAAAGUGGAGAGGGCGG [A36C G48A]: 0.05; for CCGCCUAACACUGCCAAUGCCGGUCCCAAGCCCGGGUAUAAGUGGAGGGGGCGG [A36G A39U]: 0.97. As for CCGCCUAACACUGCCAAUGCCGGUCCCAAGCCCGGGUACAAGUGGAGGGGGCGG [A36G A39C], the self-cleavage came to 1.05. CCGCCUAACACUGCCAAUGCCGGUCCCAAGCCCGGGUAGAAGUGGAGGGGGCGG [A36G A39G]: the self-cleavage is 1.01. As for CCGCCUAACACUGCCAAUGCCGGUCCCAAGCCCGGCUAAAAGUGUAGGGGGCGG [A36C G45U], the self-cleavage came out at 0.05. The same measure for CCGCCUAACACUGCCAAUGCCGGUCCCAAGCCCGGCUAAAAGUGCAGGGGGCGG [A36C G45C]: 0.04; for CCGCCUAACACUGCCAAUGCCGGUCCCAAGCCCGGCUAAAAGUGAAGGGGGCGG [A36C G45A]: 0.07.

Turning to CCGCCUAACACUGCCAAUGCCGGUCCCAAGCCCGGGUAAAUGUGGAGGGGGCGG [A36G A41U], the self-cleavage was 0.99. The same measure for CCGCCUAACACUGCCAAUGCCGGUCCCAAGCCCGGGUAAAGGUGGAGGGGGCGG [A36G A41G]: 0.89; for CCGCCUAACACUGCCAAUGCCGGUCCCAAGCCCGGGUAAACGUGGAGGGGGCGG [A36G A41C]: 0.97. With CCGCCUAACACUGCCAAUGCCGGUCCCAAGCCCGGGUGAAAGUGGAGGGGGCGG [A36G A38G] the figure was 0.99; with CCGCCUAACACUGCCAAUGCCGGUCCCAAGCCCGGGUCAAAGUGGAGGGGGCGG [A36G A38C], 1.07. Take CCGCCUAACACUGCCAAUGCCGGUCCCAAGCCCGGGUUAAAGUGGAGGGGGCGG [A36G A38U]: the self-cleavage turned out to be 1.01.

Take CCGCCUAACACUGCCAAUGCCGGUCCCAAGCCCGGCUAAAAGUGGAGGGGACGG [A36C G51A]: the self-cleavage was 0.28. The same measure for CCGCCUAACACUGCCAAUGCCGGUCCCAAGCCCGGCUAAAAGUGGAGGGGUCGG [A36C G51U]: 0.11; for CCGCCUAACACUGCCAAUGCCGGUCCCAAGCCCGGCUAAAAGUGGAGGGGCCGG [A36C G51C]: 0.07.

Take CCGCCUAACACUGCCAAUGCCGGUACCAAGCCCGGGUAAAAGUGGAGGGGGCGG [A36G C25A]: the self-cleavage came out at 0.22. Consider CCGCCUAACACUGCCAAUGCCGGUUCCAAGCCCGGGUAAAAGUGGAGGGGGCGG [A36G C25U], for which the self-cleavage came to 0.94. The same measure for CCGCCUAACACUGCCAAUGCCGGUGCCAAGCCCGGGUAAAAGUGGAGGGGGCGG [A36G C25G]: 0.13. As for CCGCCUACCACUGCCAAUGCCGGUCCCAAGCCCGGGUAAAAGUGGAGGGGGCGG [A36G A8C], the self-cleavage was found to be 0.1.

For the variant CCGCCUAUCACUGCCAAUGCCGGUCCCAAGCCCGGGUAAAAGUGGAGGGGGCGG [A36G A8U], the self-cleavage turned out to be 0.53. For the variant CCGCCUAGCACUGCCAAUGCCGGUCCCAAGCCCGGGUAAAAGUGGAGGGGGCGG [A36G A8G], the self-cleavage is 0.66. In the case of CCGCCUAACACUGCCAACGCCGGUCCCAAGCCCGGCUAAAAGUGGAGGGGGCGG [A36C U18C], the self-cleavage is 0.67.

Take CCGCCUAACACUGCCAAGGCCGGUCCCAAGCCCGGCUAAAAGUGGAGGGGGCGG [A36C U18G]: the self-cleavage came to 0.87. The same measure for CCGCCUAACACUGCCAAAGCCGGUCCCAAGCCCGGCUAAAAGUGGAGGGGGCGG [A36C U18A]: 0.55. Turning to CCGCCUAACACUGCCAAUGCCGGUCCCAAGCCCGGCUAAAAGUCGAGGGGGCGG [A36C G44C], the self-cleavage was 0.58. The same measure for CCGCCUAACACUGCCAAUGCCGGUCCCAAGCCCGGCUAAAAGUUGAGGGGGCGG [A36C G44U]: 0.37; for CCGCCUAACACUGCCAAUGCCGGUCCGAAGCCCGGGUAAAAGUGGAGGGGGCGG [A36G C27G]: 0.13. For the variant CCGCCUAACACUGCCAAUGCCGGUCCAAAGCCCGGGUAAAAGUGGAGGGGGCGG [A36G C27A], the self-cleavage turned out to be 0.38. Consider CCGCCUAACACUGCCAAUGCCGGUCCUAAGCCCGGGUAAAAGUGGAGGGGGCGG [A36G C27U], for which the self-cleavage was found to be 0.32. In the case of CCGCCUAACACUGCCAAUGCCGGUCGCAAGCCCGGGUAAAAGUGGAGGGGGCGG [A36G C26G], the self-cleavage is 0.13. Turning to CCGCCUAACACUGCCAAUGCCGGUCACAAGCCCGGGUAAAAGUGGAGGGGGCGG [A36G C26A], the self-cleavage was 0.06.

Consider CCGCCUAACACUGCCAAUGCCGGUCUCAAGCCCGGGUAAAAGUGGAGGGGGCGG [A36G C26U], for which the self-cleavage is 0.98. Take CCGCCUGACACUGCCAAUGCCGGUCCCAAGCCCGGGUAAAAGUGGAGGGGGCGG [A36G A7G]: the self-cleavage was determined as 0.5. With CCGCCUUACACUGCCAAUGCCGGUCCCAAGCCCGGGUAAAAGUGGAGGGGGCGG [A36G A7U] the figure was 0.1; with CCGCCUCACACUGCCAAUGCCGGUCCCAAGCCCGGGUAAAAGUGGAGGGGGCGG [A36G A7C], 0.05. With CCGCCUAACACUGCCAAUGCCGGUCCCAAGCCCGGCUAAAAGUGGAGGGGGCGA [A36C G54A] the figure was 0.27.

For the variant CCGCCUAACACUGCCAAUGCCGGUCCCAAGCCCGGCUAAAAGUGGAGGGGGCGU [A36C G54U], the self-cleavage is 0.55. With CCGCCUAACACUGCCAAUGCCGGUCCCAAGCCCGGCUAAAAGUGGAGGGGGCGC [A36C G54C] the figure was 0.19.

CCGCCUAACACUGCUAAUGCCGGUCCCAAGCCCGGGUAAAAGUGGAGGGGGCGG [A36G C15U]: the self-cleavage came to 0.89.
